ERp5 inh = inhibitors of ERp5-driven insulin aggregation, primary screen, biochemical, turbidity, absorbance 650 nm, single point; Protein disulfide-isomerase A6 (Homo sapiens), Q15084; 90 min; inhibition, % at 9.99 µM; 350,000 tested, 0.05% active; AID 651711, 2012;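 active = mean replicate inhibition above about 25%, with every replicate also reaching it, limit read from the data, passing the limit was not always enough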
Target sequence (Q15084 whole entry, looked up): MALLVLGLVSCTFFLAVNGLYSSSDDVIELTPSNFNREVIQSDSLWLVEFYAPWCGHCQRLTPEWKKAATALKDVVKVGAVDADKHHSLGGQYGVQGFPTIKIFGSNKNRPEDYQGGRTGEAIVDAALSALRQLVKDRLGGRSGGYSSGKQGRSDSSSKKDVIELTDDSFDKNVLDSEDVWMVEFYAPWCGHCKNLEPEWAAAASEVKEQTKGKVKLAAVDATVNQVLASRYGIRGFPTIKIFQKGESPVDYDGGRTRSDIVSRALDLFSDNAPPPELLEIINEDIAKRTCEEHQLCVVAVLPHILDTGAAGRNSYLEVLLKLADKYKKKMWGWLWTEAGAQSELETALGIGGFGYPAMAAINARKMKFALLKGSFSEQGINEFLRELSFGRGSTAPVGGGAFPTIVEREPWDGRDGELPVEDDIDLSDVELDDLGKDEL
FGF22 binding = binders of human FGF22 protein, primary screen, FGF22 synaptogenesis inhibitor project, biophysical, thermal shift, single point; 340,000 tested, 1.5% active; recombinant FGF22 thermal shift, SYPRO orange fluorescence; percent of sucrose octasulfate shift, DMSO zero; activity (Tm shift, normalised), % at 9.99 µM; Fibroblast growth factor 22 (Homo sapiens), Q9HCT0;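 active = mean Tm shift, scaled 0 neutral to 100 positive control, at about 1.3% or above, every replicate too, limit read from the data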
S100A4 MyoIIA = inhibitors of S100A4-myosin IIA peptide binding, primary screen, biochemical, fluorescence polarization, TAMRA-MyoIIA peptide. inhibition, % at 10.7 µM. AID 652163, 2013. 360,000 tested, 0.14% active. Protein S100-A4 (Homo sapiens), P26447;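 active = mean inhibition of at least 70% across replicates, with every replicate also reaching that level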
Target sequence (P26447 whole entry, looked up): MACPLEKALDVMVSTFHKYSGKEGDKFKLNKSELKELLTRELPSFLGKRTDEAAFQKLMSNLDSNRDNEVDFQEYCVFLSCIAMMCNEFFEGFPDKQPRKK
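incubation = readout 5 min after mixing, signal stable up to 60 min | system = S100A4 monomer protein | buffer or medium = HEPES pH 7.2 with CaCl2, KCl, NaCl, DTT, Triton | benchmarks = neutral control DMSO, positive control TFP | also added = fluorescent myosin IIA peptide, 5 nM | compound dosing = one concentration per compound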
PDI turbidity = inhibitors of human PDI, primary screen, biochemical, turbidity, single point, plate reader; Protein disulfide-isomerase (Homo sapiens), P07237; PDI insulin aggregation turbidity, A650, 90 min; inhibition, % at 10 µM; 350,000 tested, 0.052% active;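 active = mean inhibition across replicates of 30% or more, whatever share of single replicates reach that level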
ERAP1 HTS inh = human ERAP1 aminopeptidase inhibitors, primary screen, biochemical, single point, plate reader; inhibition, % at 10.7 µM; 340,000 tested, 0.15% active; recombinant ERAP1, Leu-AMC fluorescence, 60 min; AID 652197, 2013; Endoplasmic reticulum aminopeptidase 1 (Homo sapiens), Q9NZ08;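 active = mean replicate inhibition of at least 30%, or all replicates individually reaching that 30% level; inactive = mean below 30% and not every replicate reaching it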;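 note: 0% = neutral control wells and 100% = L-leucinethiol positive control wells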
* marks the source's active call; other numbers are inactive results; nt = not tested or not shown. This is one part of a sample in which hits are shown more often than they occur.

SMILES	ERp5 inh	FGF22 binding	S100A4 MyoIIA	PDI turbidity	ERAP1 HTS inh
O=C(c1cc(-c2ccc(Cl)cc2Cl)on1)N1CCCCCC1	2	0	-4	8	-2
Cc1ccc(C(=O)Nc2ccc(N3CCN(C(=O)c4ccco4)CC3)cc2)c(Cl)c1	-3	0	-2	1	-1
COC(=O)C[C@H]1C[C@@H]2c3cc(NC(=O)Cc4ccncc4)ccc3O[C@@H]2[C@@H](CO)O1	60*	0	0	nt	-1
COc1cccc(S(=O)(=O)N2CCC3(CC2)CN(C(=O)Nc2ccc(F)cc2)[C@@H](CO)c2[nH]c4cc(OC)ccc4c23)c1	-7	0	2	nt	5
CCCCn1c(=O)c(CC(C)=O)nc2ccccc21	-1	44*	1	9	-3
O=C(O)c1cc(N2CCCCC2)nc2ccccc12	5	43*	-1	-4	0
CCNc1c(NCC)c(=O)c1=O	5	0	7	-1	nt
O=C1N[C@@H](Cc2ccccc2)C(=O)N2[C@H]1CSCCS2(=O)=O	-3	0	6	nt	nt
Cc1cc(=O)n(C)c2ccccc12	-3	43*	1	0	-1
C[C@H](CO)N1C[C@H](C)[C@@H](CN(C)C)Oc2cc(C#CC3CCCCC3)ccc2S1(=O)=O	2	0	-18	nt	-5
COc1ccc(CC(=O)N(C)C2CCCCC2)cc1S(=O)(=O)N1CCOCC1	1	0	2	-1	-3
COc1ccc(Nc2nnc(-c3ccccc3)c3ccccc23)cc1C(=O)N1CCCCC1	-4	43*	2	-3	5
CN(C)CCNC(C(=O)Nc1cc(Cl)cc(Cl)c1)c1ccccc1 (configuration not stated)	16	43*	-4	1	2
O=C(c1cc(-c2ccc(Cl)cc2Cl)on1)N1CCCC1	-1	44*	2	-6	3
C[C@@H]1CCCCO[C@H](CN(C)S(=O)(=O)c2cccs2)[C@@H](C)CN([C@H](C)CO)C(=O)c2cc(NS(=O)(=O)c3ccc(Cl)cc3)ccc2O1	-1	1.6*	-3	nt	0
COCC(=O)Nc1ccc2c(c1)C(=O)N(C)[C@@H]1CC[C@H](CC(=O)NCc3ccc(OC)cc3)O[C@@H]1CO2	nt	0	nt	nt	nt
CC(C)[C@H](NC(=O)c1ccccc1)C(=O)OCC(=O)/C=C1/N(C)c2ccccc2C1(C)C	0	44*	-2	-7	-4
CCN1C(=O)[C@H]2[C@@H](c3ccc(-c4ccc(OC)cc4)c(OC)c3)N[C@@](Cc3ccccc3)(C(=O)OC)[C@H]2C1=O	5	0	3	0	-2
CCCCOc1ccc(CSCCN=C(N)N)cc1	1	43*	-3	15	-7
O=C(Nc1nc(-c2ccc(S(=O)(=O)N3CCOCC3)cc2)cs1)c1ccccc1	-10	44*	-3	-1	-1
CCOC(=O)C1(CCOC)CCN(Cc2ccc(COC)o2)CC1	-2	43	2	12	1
COC(=O)C(NC(C)=O)(Nc1cc(C)ccn1)C(F)(F)F (configuration not stated)	3	0	1	-4	nt
CCCCCCCn1c2c(c(=N)c3c1CCC3)CCCC2	6	0	2	-5	83*
CCC(=O)N1[C@@H]2c3ccc(-c4ccncc4)c(=O)n3C[C@H]1[C@H](CO)[C@H]2C(=O)NC1Cc2ccccc2C1	-4	0	154*	nt	8
CN(Cc1ccon1)Cc1cn[nH]c1-c1ccc(-c2ccccc2)cc1	-3	43*	-10	-1	-1
SMILES	ERp5 inh	FGF22 binding	S100A4 MyoIIA	PDI turbidity	ERAP1 HTS inh
N/C(Cc1cccc2ccccc12)=N\OC(=O)c1ccc2c(c1)OCO2	0	44*	-9	-9	0
COCCN1CCN(C(=O)c2cc(COc3ccc(Cl)cc3OC)on2)CC1	-2	0	-46	2	-1
O=C(CSc1nnc(-c2cccc(S(=O)(=O)N3CCCC3)c2)n1-c1ccccc1)Nc1ccc(C(=O)O)cc1	3	0	-2	-4	0
C=CCn1c(SCC(=O)Nc2ccc(C(=O)O)cc2)nc2scc(-c3ccccc3)c2c1=O	-1	nt	-7	1	-2
COc1ccc2[nH]c(C)c(CCNC(=S)Nc3ccccc3OC)c2c1	2	43*	-2	-16	-4
CCOC(=O)NCN1C(=O)C2C3C=CC(C3)C2C1=O (configuration not stated)	nt	nt	nt	-2	nt
Cc1noc(C)c1S(=O)(=O)Nc1ccc2c(c1)C(=O)N([C@@H](C)CO)C[C@H](C)[C@H](CN(C)C(=O)NC1CCCCC1)OCCCC[C@H](C)O2	6	-1	2	nt	1
CCOC(=O)C1(C)/C(=N/Nc2ccccc2OC)C(=O)C(=O)N1c1ccccc1 (configuration not stated)	-1	43*	-5	-3	-2
Clc1ccc(CNc2ncnc3[nH]ncc23)c(Cl)c1	13	43*	3	-9	4
CN(C)CC(=O)N[C@H]1CC[C@@H](CCn2cc(C3CCCC3)nn2)O[C@H]1CO	-5	0	5	nt	-1
CC(O)CNc1nc(Cl)c(C#N)s1 (configuration not stated)	0	43*	-4	3	-1
CSc1ncccc1C(=O)N1CCCC(C(=O)c2ccc3ccccc3c2)C1 (configuration not stated)	5	43*	-4	-1	-1
CN[C@@H](C)C(=O)NC[C@H]1O[C@@H](n2cnc3c(=O)[nH]c(N)nc32)[C@H](O)[C@@H]1O	-9	0	-2	nt	-2
CCn1cc(-c2ccnc3cc(C(=O)O)nn23)c(C)n1	1	43*	-3	-12	7
CC(C)C(=O)Nc1nnc(SCC(=O)Nc2ccc3c(c2)OCCO3)s1	-1	1.4*	2	3	1
CC(=O)OCC(=O)C1=CCC2C3CCC4=CC(=O)C=CC4(C)C3(F)C(OC(C)=O)CC12C (configuration not stated)	0	43*	-1	8	1
CO[C@H]1CN(C)C(=O)c2ccc(NC(C)=O)cc2OC[C@@H](C)N(Cc2cncnc2)C[C@@H]1C	-6	0	-1	nt	-1
COc1cc(C(=O)N=c2sccn2C)c([N+](=O)[O-])cc1OC	-8	0	-2	-10	45*
Cc1cc(=O)oc2cc(OCC(=O)NCc3ccncc3)ccc12	-4	0	-2	-4	3
Cc1nc(Nc2nc3ccccc3o2)nc(C)c1C	1	44*	4	14	-1
OCc1c(Cl)nc2ccccn12	-1	43*	-2	-4	1
O=C(CCCc1ccccn1)c1cccc2ccccc12	0	0	-1	-14	5
